Consider 1 compound from ChEMBL document CHEMBL5705905, “Pharmacological targeting of kinases MST1 and MST2 augments tissue repair and regeneration” (Sci Transl Med, 2016).

The target of one data set is Aurora kinase B (Homo sapiens, UniProt Q96GD4). Put plainly: Binding affinity to AURKB (unknown origin) assessed as dissociation constant.
In data set [1] the test system is Mus musculus. Description: Protection against APAP induced liver injury in mouse assessed as increase in survival rate at 1 mg/kg, ip administered at 2.5 hrs […]. It is filed as functional. Summed up: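 Wild-type mice given oral APAP 400 mg/kg, then i.p. vehicle, NAC 250 mg/kg, 1 mg/kg test agent, or NAC plus test agent at 1.5 or 2.5 h. Mortality was tracked with n = 10–11 per group, Mantel-Cox test. Separately, TUNEL was done on liver after 200 mg/kg APAP with treatment at 2.5 h.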

For data set [2], the target named is Serine/threonine-protein kinase TAO1 (Homo sapiens, UniProt Q7L7X3). Put plainly: Binding affinity to TAOK1 (unknown origin) assessed as dissociation constant.
Data set [3] has as its target Serine/threonine-protein kinase BRSK1 (Homo sapiens) (UniProt Q8TDC3). Put plainly: Inhibition of BRSK1 (unknown origin) assessed as remaining activity at 1 uM by Kinome scan method relative to control. The essentials: (§1)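 Active-site-dependent competition-binding (KINOMEscan) panel of 468 kinases, test compound at 1 μM (from a 10 mM DMSO stock). Read-out is ctrl% = (test signal − positive control signal)/(negative control signal − positive control signal) × 100. DMSO is the negative control (100%) and a control compound is the positive control (0%). Lower ctrl% means tighter binding.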

Data set [4] deals with Protein kinase C eta type (Homo sapiens) (UniProt P24723). Put plainly: Inhibition of PRKCH (unknown origin) assessed as remaining activity at 1 uM by Kinome scan method relative to control.
Chain of Protein kinase C eta type (Homo sapiens) (P24723 whole entry): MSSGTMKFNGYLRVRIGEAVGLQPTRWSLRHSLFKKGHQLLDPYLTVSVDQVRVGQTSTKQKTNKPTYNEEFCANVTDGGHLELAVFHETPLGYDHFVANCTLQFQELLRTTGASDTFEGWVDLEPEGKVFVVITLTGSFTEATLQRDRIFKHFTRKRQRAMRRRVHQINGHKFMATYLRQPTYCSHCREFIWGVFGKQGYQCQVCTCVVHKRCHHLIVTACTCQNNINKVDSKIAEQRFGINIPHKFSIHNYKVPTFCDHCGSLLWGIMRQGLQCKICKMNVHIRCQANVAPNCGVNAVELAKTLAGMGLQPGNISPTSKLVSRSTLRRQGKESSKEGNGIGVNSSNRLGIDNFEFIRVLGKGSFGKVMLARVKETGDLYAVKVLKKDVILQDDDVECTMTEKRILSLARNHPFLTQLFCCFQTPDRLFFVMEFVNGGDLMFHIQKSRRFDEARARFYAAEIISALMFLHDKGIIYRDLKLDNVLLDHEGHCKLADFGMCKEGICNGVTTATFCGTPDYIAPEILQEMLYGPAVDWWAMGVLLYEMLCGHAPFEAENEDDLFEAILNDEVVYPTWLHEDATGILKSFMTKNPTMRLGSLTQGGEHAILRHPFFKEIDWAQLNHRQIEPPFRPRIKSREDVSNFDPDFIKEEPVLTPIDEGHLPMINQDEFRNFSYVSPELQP
Data set [5] has as its target Dual specificity protein kinase CLK4 (Homo sapiens) (UniProt Q9HAZ1). Description: Inhibition of CLK4 (unknown origin) assessed as remaining activity at 1 uM by Kinome scan method relative to control. The essentials:
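Active-site-dependent competition-binding profiling (KINOMEscan) at 1 μM against a 468-kinase panel; compound supplied from a 10 mM DMSO stock. Read-out is ctrl% = (test signal − positive control signal)/(negative control signal − positive control signal) × 100. DMSO is the negative control (100%) and a control compound the positive control (0%). Lower ctrl% means tighter binding.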

The nature of data set [6]: Apparent volume of distribution in male Sprague-Dawley rat at 5 mg/kg, iv measured for 24 hrs by LC-MS/MS analysis. It is filed as ADME, organism-based. Conditions: in vivo, read-out: Vz. Summed up:
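Sprague-Dawley rats, single intravenous or oral dose. Parameters (half-life, AUC, bioavailability) reported in a supplementary table.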

The target of data set [7] is Atypical kinase COQ8B, mitochondrial (Homo sapiens) (UniProt Q96D53). Description: Inhibition of ADCK4 (unknown origin) assessed as remaining activity at 1 uM by Kinome scan method relative to control. Summed up:
as §1

The target in data set [8] is Serine/threonine-protein kinase RIO2 (Homo sapiens) (UniProt Q9BVS4). Put plainly: Inhibition of RIOK2 (unknown origin) assessed as remaining activity at 1 uM by Kinome scan method relative to control.
Data set [9] concerns Epidermal growth factor receptor (Homo sapiens), P00533 [G719S]. Put plainly: Inhibition of EGFR G719S mutant (unknown origin) assessed as remaining activity at 1 uM by Kinome scan method relative to control.
In data set [10] the target is Cyclin-dependent kinase 14 (Homo sapiens) (UniProt O94921). Description: Inhibition of PFTK1 (unknown origin) assessed as remaining activity at 1 uM by Kinome scan method relative to control.
Data set [11] concerns the target T1, Serine/threonine-protein kinase 4 (Homo sapiens, UniProt Q13043).
T1 sequence (Q13043 whole entry): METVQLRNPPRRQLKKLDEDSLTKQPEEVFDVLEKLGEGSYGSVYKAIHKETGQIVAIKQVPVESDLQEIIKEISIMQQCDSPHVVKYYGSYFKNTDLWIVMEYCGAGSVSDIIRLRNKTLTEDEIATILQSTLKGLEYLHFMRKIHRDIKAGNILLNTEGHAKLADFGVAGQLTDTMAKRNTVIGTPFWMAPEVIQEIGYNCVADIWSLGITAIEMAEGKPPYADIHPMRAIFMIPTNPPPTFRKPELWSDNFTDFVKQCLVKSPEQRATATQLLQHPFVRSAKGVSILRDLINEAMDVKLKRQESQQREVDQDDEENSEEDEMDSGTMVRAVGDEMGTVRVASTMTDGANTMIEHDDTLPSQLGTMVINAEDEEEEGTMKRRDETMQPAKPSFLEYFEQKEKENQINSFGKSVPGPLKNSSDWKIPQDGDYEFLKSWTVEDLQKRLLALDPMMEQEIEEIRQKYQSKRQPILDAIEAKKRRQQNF

For another data set, the system named is HepG2. Description: Inhibition of Flag-tagged MST1 D109A mutant (unknown origin) in human HepG2 cells assessed as MOB1 phosphorylation level at 0.3 to 10 uM by immunoblot analysis. The format is cell-based. Particulars: dose 0.3-10 µM.
The subject of data set [12] is Mus musculus. Description: Protection against duct ligation-induced mouse assessed as low dead cells at 1 mg/kg, ip administration daily for 10 days by TUNEL staining. It is filed as functional, organism-based. Particulars: Liver, time 10.0 day.
Data set [13] deals with Protein kinase C delta type (Homo sapiens) (UniProt Q05655). Description: Inhibition of PRKCD (unknown origin) assessed as remaining activity at 1 uM by Kinome scan method relative to control.
Chain of Protein kinase C delta type (Homo sapiens) (Q05655 whole entry, looked up): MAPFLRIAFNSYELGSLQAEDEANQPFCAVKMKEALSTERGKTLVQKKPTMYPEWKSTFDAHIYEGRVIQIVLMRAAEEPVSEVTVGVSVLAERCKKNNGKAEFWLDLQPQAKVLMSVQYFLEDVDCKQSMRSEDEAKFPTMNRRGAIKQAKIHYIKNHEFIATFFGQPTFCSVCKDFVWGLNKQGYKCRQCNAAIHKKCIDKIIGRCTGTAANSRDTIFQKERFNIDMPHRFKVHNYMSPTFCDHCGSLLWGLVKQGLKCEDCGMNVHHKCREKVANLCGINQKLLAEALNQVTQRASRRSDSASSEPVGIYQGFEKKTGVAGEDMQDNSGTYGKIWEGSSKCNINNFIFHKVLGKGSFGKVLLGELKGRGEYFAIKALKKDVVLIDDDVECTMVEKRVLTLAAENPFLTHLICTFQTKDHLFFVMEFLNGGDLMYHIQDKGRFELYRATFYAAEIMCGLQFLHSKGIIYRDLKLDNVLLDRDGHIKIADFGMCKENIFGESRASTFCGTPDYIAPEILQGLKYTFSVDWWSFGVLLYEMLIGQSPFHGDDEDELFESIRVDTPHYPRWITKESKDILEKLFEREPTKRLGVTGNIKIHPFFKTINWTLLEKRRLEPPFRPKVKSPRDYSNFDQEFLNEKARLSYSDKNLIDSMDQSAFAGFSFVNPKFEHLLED
The target of data set [14] is Myosin light chain kinase (Homo sapiens) (UniProt Q32MK0). Put plainly: Inhibition of MLCK (unknown origin) assessed as remaining activity at 1 uM by Kinome scan method relative to control.
The target of data set [15] is Serine/threonine-protein kinase WNK4 (Homo sapiens) (UniProt Q96J92). Put plainly: Inhibition of WNK4 (unknown origin) assessed as remaining activity at 1 uM by Kinome scan method relative to control.
Chain of Serine/threonine-protein kinase WNK4 (Homo sapiens) (Q96J92 whole entry): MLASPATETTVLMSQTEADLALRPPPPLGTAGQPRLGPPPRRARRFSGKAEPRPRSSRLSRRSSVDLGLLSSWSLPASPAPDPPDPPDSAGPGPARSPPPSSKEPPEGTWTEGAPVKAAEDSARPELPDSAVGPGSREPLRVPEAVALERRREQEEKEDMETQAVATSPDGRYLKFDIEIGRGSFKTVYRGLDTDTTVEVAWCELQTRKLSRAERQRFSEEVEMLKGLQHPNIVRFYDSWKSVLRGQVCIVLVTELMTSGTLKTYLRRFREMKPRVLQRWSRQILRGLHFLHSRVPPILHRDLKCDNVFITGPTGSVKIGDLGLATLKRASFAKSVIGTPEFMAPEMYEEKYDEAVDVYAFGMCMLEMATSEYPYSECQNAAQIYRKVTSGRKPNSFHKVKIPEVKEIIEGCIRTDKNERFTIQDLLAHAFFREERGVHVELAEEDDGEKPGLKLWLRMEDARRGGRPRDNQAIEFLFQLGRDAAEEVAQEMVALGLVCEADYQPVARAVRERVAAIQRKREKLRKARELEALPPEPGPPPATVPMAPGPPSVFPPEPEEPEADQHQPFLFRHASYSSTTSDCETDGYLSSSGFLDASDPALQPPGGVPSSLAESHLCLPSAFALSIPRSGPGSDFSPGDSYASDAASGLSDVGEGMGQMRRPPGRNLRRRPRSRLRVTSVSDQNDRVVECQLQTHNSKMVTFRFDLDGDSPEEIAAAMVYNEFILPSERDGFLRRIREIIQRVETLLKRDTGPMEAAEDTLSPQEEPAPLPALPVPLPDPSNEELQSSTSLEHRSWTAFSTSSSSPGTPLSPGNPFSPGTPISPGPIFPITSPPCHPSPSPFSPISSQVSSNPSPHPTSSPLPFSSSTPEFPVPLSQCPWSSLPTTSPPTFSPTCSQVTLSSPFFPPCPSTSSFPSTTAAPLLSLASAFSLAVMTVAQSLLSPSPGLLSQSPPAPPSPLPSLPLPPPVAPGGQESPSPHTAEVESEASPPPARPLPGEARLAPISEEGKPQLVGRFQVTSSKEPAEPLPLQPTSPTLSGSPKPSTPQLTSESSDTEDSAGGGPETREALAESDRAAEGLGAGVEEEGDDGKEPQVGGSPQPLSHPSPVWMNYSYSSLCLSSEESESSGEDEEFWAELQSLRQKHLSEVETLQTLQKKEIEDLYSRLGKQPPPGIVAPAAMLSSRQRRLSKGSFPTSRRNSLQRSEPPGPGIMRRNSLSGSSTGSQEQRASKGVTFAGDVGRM
Data set [16] addresses RAC-alpha serine/threonine-protein kinase (Homo sapiens) (UniProt P31749). Description: Inhibition of AKT1 (unknown origin) assessed as remaining activity at 1 uM by Kinome scan method relative to control. Summed up: as §1
For data set [17], the species on record is Homo sapiens. Put plainly: Inhibition of ALK C1156V mutant (unknown origin) assessed as remaining activity at 1 uM by Kinome scan method relative to control. The essentials: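 KINOMEscan active-site-dependent competition-binding panel of 468 kinases, compound at 1 μM from a DMSO stock. Result reported as ctrl% = (test signal − positive control signal)/(negative control signal − positive control signal) × 100. The negative control is DMSO (100%) and the positive control is a control compound (0%). Lower ctrl% means tighter binding.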

Data set [18] has as its target Serine/threonine-protein kinase 32B (Homo sapiens) (UniProt Q9NY57). Description: Inhibition of YANK2 (unknown origin) assessed as remaining activity at 1 uM by Kinome scan method relative to control.
For data set [19], the species on record is Homo sapiens. Description: Inhibition of recombinant His-tagged full-length MST1 Y101F mutant (unknown origin) expressing in Escherichia coli assessed as GST-tagged MOB1 phosphorylation level at 0.01 to 1 uM incubated for 15 min by immunoblot analysis. Conditions: dose 0.01-1 µM. Background: In western blotting, separated proteins are transferred to a membrane and probed.

In data set [20] the target is Ephrin type-B receptor 4 (Homo sapiens) (UniProt P54760). Put plainly: Inhibition of EPHB4 (unknown origin) assessed as remaining activity at 1 uM by Kinome scan method relative to control.

Calls of active or inactive are those of the source. The rule behind the calls is not given here.

Chain of Dual specificity protein kinase CLK4 (Homo sapiens) (Q9HAZ1 whole entry, looked up): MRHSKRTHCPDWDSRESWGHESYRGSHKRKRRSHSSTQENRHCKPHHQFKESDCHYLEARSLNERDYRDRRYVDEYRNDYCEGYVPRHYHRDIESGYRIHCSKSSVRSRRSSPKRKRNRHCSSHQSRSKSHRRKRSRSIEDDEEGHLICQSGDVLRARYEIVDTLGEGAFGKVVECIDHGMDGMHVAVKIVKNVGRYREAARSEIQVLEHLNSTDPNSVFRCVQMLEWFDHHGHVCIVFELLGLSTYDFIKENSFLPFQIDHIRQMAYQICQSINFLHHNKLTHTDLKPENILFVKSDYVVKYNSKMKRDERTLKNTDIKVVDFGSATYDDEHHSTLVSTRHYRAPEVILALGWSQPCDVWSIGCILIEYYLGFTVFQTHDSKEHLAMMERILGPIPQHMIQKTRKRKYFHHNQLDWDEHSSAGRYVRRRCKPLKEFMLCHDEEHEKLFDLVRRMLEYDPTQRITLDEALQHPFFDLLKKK
Chain of RAC-alpha serine/threonine-protein kinase (Homo sapiens) (P31749 whole entry): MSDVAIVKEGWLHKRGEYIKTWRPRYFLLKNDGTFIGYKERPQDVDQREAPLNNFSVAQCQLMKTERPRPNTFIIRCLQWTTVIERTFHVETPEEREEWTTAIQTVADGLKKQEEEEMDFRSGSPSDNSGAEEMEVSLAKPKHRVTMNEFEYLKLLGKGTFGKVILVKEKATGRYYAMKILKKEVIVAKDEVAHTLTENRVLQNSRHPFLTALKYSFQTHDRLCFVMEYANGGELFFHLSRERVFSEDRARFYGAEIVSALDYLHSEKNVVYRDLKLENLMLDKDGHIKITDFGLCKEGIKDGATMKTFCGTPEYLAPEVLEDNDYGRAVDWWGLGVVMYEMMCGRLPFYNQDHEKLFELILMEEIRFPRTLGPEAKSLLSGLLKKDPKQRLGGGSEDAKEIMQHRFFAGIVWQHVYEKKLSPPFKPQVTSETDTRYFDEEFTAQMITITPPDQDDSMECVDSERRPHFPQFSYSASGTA
Chain of Atypical kinase COQ8B, mitochondrial (Homo sapiens) (Q96D53 whole entry): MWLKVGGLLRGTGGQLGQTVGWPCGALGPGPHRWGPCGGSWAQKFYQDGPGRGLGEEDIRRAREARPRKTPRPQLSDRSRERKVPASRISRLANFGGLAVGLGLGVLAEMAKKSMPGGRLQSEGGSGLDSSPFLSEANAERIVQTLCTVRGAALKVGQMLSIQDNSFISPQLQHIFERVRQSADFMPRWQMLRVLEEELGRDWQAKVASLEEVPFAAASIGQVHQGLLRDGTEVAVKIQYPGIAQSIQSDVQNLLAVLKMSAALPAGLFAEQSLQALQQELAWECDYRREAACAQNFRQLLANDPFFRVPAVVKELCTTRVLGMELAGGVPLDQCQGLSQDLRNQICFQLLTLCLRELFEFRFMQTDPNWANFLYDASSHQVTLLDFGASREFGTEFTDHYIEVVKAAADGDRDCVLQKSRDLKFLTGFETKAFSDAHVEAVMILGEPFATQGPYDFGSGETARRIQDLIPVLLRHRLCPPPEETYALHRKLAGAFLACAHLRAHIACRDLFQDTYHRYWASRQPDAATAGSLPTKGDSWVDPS
Chain of Serine/threonine-protein kinase BRSK1 (Homo sapiens) (Q8TDC3 whole entry): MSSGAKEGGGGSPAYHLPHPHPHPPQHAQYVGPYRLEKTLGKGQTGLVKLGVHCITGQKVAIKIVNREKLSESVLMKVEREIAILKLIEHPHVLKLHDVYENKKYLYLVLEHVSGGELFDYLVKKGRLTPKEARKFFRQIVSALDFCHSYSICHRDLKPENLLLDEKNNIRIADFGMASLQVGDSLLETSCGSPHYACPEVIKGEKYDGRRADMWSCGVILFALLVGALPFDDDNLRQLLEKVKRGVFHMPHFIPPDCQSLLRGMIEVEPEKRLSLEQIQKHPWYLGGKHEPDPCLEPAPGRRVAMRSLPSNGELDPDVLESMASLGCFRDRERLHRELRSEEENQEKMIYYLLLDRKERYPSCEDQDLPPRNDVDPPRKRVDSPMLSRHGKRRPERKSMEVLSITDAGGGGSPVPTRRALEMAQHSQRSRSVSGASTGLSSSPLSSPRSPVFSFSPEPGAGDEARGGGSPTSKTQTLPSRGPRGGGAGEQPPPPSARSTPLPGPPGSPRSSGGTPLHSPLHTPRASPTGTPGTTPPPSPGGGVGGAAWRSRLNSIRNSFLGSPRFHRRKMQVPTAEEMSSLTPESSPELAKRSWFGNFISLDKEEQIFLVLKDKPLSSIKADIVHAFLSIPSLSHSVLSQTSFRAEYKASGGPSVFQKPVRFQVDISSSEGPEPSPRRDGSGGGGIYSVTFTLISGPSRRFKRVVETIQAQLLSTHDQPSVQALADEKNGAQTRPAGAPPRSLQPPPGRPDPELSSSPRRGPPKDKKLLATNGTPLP

As for `CN1C(=O)c2sccc2N(C)c2nc(Nc3ccc(S(N)(=O)=O)cc3)ncc21`, the Kd – broadly, the equilibrium constant for the complex coming apart – at Aurora kinase B turned out to be 40 nM; in data set [2], 180 nM. For the same compound, the Activity in the data set on Mus musculus [1] was around 40%; in [3], 96%; in data set [4], 100%; in [5], 100%; in data set [7] it was 79%; in data set [8], 95%. In addition, the Activity stood at 78% in [9]; 100% in [10]; 94% in data set [13]; 87% in [14]; 95% in [15]; 100% in [16]. In addition, the Activity amounted to 95% in the data set filed under Homo sapiens [17], 100% in data set [18] and 61% in data set [20]. In addition, the Vd in data set [6] came out at 7.1 L/kg. For the same compound, in data set [11], the IC50 (usually the midpoint of a concentration-inhibition curve) stood at 70.7 nM. Moreover, the inhibition result in the data set on HepG2 and in the data set filed under Homo sapiens [19] was “Active” throughout. Moreover, the outcome in the data set with Mus musculus [12] was Active.
